Data as given in ChEMBL document CHEMBL3243972, “Analogues of ornithine as inhibitors of ornithine decarboxylase. New deductions concerning the topography of the enzyme's active site” (J Med Chem, 1978).
Calls of active or inactive are those of the source. The calls are words filed in the database; no cut-off is given here.

Assays:
[1] = molecular target: T1, Ornithine decarboxylase (Rattus norvegicus, UniProt P09057); test: Competitive inhibition of rat liver ornithine decarboxylase using DL-[1-14C]ornithine as substrate after 1 hr by dixon plot analysis
T1 sequence (P09057 whole entry): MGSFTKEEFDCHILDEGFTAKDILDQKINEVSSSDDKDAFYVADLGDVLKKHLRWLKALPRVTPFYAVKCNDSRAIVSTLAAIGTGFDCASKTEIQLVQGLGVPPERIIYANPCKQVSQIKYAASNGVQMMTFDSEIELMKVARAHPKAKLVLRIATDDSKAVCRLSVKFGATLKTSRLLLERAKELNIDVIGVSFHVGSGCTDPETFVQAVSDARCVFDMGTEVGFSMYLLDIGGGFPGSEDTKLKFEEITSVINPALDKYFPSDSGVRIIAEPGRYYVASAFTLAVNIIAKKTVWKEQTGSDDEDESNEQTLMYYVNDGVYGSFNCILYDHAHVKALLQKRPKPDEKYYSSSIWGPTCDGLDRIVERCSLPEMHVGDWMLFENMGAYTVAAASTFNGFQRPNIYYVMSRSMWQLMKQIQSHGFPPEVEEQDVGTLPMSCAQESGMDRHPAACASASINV
In short: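 ODC from livers of rats given thioacetamide 18 h before sacrifice, ~tenfold purified by acid treatment at pH 4.6. Incubation: sodium phosphate pH 7.1, PLP 0.1 µmol, DTT 5 µmol, DL-[1-14C]ornithine 0.043 µmol plus L-ornithine 0.8 µmol in 0.95 mL; 14CO2 release after 1 h at 37 °C; KI from Dixon plots by least-squares fit.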

[2] = molecular target: T1, Ornithine decarboxylase; test: Competitive inhibition of ornithine decarboxylase in rat HTC cells using DL-[1-14C]ornithine as substrate after 1 hr by dixon plot analysis; type: cell-based
In short: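 HTC hepatoma cell ODC; sodium phosphate pH 7.1 assay with PLP 0.1 µmol, DTT 5 µmol, DL-[1-14C]ornithine 0.043 µmol, L-ornithine 0.8 µmol, final 0.95 mL; enzyme added to start; 14CO2 measured after 1 h at 37 °C. KI from Dixon plots, or for some values from ID50 at ornithine equal to KM, taking KI = ID50/2.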

[3] = molecular target: T2, Ornithine decarboxylase (Bos taurus, UniProt P27117); test: Competitive inhibition of bull prostate ornithine decarboxylase using DL-[1-14C]ornithine as substrate after 1 hr by dixon plot analysis; set-up: species or system Prostate gland
T2 sequence (P27117 whole entry): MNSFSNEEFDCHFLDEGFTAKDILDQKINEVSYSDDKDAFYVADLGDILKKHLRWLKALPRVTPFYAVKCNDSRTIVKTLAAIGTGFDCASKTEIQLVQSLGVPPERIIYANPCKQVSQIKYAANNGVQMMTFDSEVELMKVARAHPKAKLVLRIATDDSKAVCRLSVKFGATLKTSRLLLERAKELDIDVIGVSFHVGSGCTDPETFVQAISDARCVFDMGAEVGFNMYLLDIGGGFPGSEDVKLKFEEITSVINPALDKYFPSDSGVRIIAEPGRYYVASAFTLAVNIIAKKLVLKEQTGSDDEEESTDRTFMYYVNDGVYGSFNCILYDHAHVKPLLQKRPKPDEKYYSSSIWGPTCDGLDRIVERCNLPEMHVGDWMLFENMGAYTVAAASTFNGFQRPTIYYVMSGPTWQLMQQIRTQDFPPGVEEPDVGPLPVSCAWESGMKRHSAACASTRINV
In short: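 Bull prostate ODC purified ~fourfold: homogenized at 4 °C in Tris-HCl 10 mM pH 7.2, sucrose, EDTA, DTT 5 mM, PLP 0.1 mM; 20000g and 105000g spins, 20–50% (NH4)2SO4 cut, dialysis. Assay in 0.95 mL Tris-HCl pH 7.2 with PLP 0.1 µmol, DTT 5 µmol, DL-[1-14C]ornithine 0.043 µmol, L-ornithine 0.8 µmol; 14CO2 counted after 1 h at 37 °C; KI from Dixon plots, least-squares fit.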

[4] = Binding affinity to pyridoxal-phosphate
[5] = molecular target: T3, Ornithine decarboxylase (Rattus norvegicus) (UniProt P09057); test: Inhibition of rat prostate ornithine decarboxylase at 10 mM; settings: Prostate gland
T3 sequence (whole entry): T1 sequence (P09057 whole entry)

[6] = molecular target: T3, Ornithine decarboxylase (Rattus norvegicus); test: Competitive inhibition of rat liver ornithine decarboxylase using DL-[1-14C]ornithine as substrate at 0.25 mM after 1 hr by dixon plot analysis
[7] = molecular target: Ornithine decarboxylase (Bos taurus); test: Inhibition of bull prostate ornithine decarboxylase
[8] = molecular target: T3, Ornithine decarboxylase (Rattus norvegicus); test: Competitive inhibition of rat liver ornithine decarboxylase using DL-[1-14C]ornithine as substrate at 4 mM after 1 hr by dixon plot analysis
[9] = molecular target: T3, Ornithine decarboxylase (Rattus norvegicus); test: Competitive inhibition of rat liver ornithine decarboxylase using DL-[1-14C]ornithine as substrate at 1 mM after 1 hr by dixon plot analysis
[10] = molecular target: T3, Ornithine decarboxylase (Rattus norvegicus); test: Competitive inhibition of ornithine decarboxylase in rat HTC cells using DL-[1-14C]ornithine as substrate at 1 mM after 1 hr by dixon plot analysis; type: cell-based
[11] = molecular target: T1, Ornithine decarboxylase; test: Competitive inhibition of Sprague-Dawley rat prostate ornithine decarboxylase using DL-[1-14C]ornithine as substrate by liquid scintillation counting analysis; set-up: species or system Prostate gland

SMILES	Ki [1]	Ki [3]	Kd [4]	further results
C[C@](N)(CCCN)C(=O)O	19 µM	20 µM	2350 µM	Ki ([2]; read-out: Ki): 20 µM
C[C@@](N)(CCCN)C(=O)O	1300 µM	1000 µM	–	Ki ([2]; read-out: Ki): 1050 µM
NCCCC(N)c1nnn[nH]1 (centres undefined)	120 µM	70 µM	–	Ki ([2]; read-out: Ki): 140 µM
N[C@H]1CC[C@](N)(C(=O)O)CC1	70 µM	–	–	Ki ([2]; read-out: Ki): 70 µM
NCCC[C@@H](N)C(=O)O	–	–	–	inhibition [5]: 25%
N[C@H]1CC[C@@](N)(C(=O)O)CC1	–	–	–	inhibition [6]: inactive
CNCCCC(C)(N)C(=O)O (racemic)	500 µM	740 µM	5360 µM	–
CC(N)(CCCN)C(=O)O (racemic)	40 µM	–	–	Ki ([2]; read-out: Ki): 40 µM
NC/C=C/C(N)C(=O)O (racemic)	–	–	–	Ki [7]: 4400 µM
CC(N)(CCCCN)C(=O)O (racemic)	–	–	–	inhibition [8]: inactive
CC(N)(CCN)C(=O)O (racemic)	–	–	–	inhibition [8]: inactive
CN(C)CCCC(C)(N)C(=O)O (racemic)	–	–	–	inhibition [9]: inactive
NCCC(O)C(N)C(=O)O (racemic)	–	–	–	inhibition [10]: inactive
NCCCC(N)(CO)C(=O)O (racemic)	–	–	–	inhibition [9]: inactive
CC(N)(CCCNCCCN)C(=O)O (racemic; 3)	–	4400 µM	900 µM	Ki ([2]; htc): Not Active
CC(N)(CCCNCCCN)C(=O)O (racemic; 8)	–	5500 µM	–	–
NCCC[C@H](N)C(=O)O [ORNITHINE]	–	–	1250 µM	–
NCCCCN [PUTRESCINE]	–	–	800 µM	–
NCCCCNCCCN [SPERMIDINE]	–	3000 µM	700 µM	Ki [11]: 2700 µM
